Assay results from PubChem BioAssay AID1046 (PCMD, 2008).
About 560 (0.25%) of roughly 220,000 compounds were called active. This excerpt belongs to a sample that is enriched for actives. A number with no mark means an inactive call.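 How the source made its calls: active means inhibition at or above 40%; inactive means inhibition below 40%.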

molecular target: Prothrombin (Homo sapiens) (UniProt P00734); assay: human alpha-thrombin inhibitors, primary screen, counter-screen for coagulation protease inhibitor project, biochemical, 1536-well, fluorogenic AMC substrate (AID 1046); details: Boc-VPR-AMC fluorogenic substrate cleavage, at 5 µM, hits give high values;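 further: 0% = enzyme with no compound and 100% = wells without enzyme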
In short: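 Material: human alpha-thrombin enzyme / Medium: pH 7.5 Tris (50 mM) with NaCl 150 mM, Tween 20 0.05% / Compound: single-point dosing at 5 µM, 0.2% DMSO / Incubation: enzyme reaction carried out at room temperature / Detection: AMC fluorescence, 355/460 nm / Read-out basis: percent inhibition scaled between no-compound controls and no-enzyme blanks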

Row | SMILES | inhibition
1 | O=C(CSc1ccc([N+](=O)[O-])cn1)Nc1ccc(N2CCOCC2)c(Cl)c1 | -6.75%
2 | Cn1nnc(NC(=O)CSc2ncn[nH]2)n1 | -4.19%
3 | O=C(Nc1ccc(F)cc1)c1cc2c(s1)CCCC2 | -1.36%
4 | Cc1nnc(SCC(=O)N2CCc3ccccc3C2)s1 | 7.65%
5 | CCn1cc(CNC(=O)c2cc([N+](=O)[O-])c(C)c([N+](=O)[O-])c2)cn1 | -0.78%
6 | CCN(CC)C(=O)N(CC)Cc1ccccc1 | -4.01%
7 | COc1ccccc1N1CCN(c2ccc([N+](=O)[O-])nc2)CC1 | 1.48%
8 | O=C(Nc1nsc(-c2ccccc2)n1)c1ccncc1 | 3.88%
9 | O=C(CCCOc1ccc(Cl)cc1Cl)NNC(=O)C1CCC1 | -6.08%
10 | c1ccc(CN=C2Nc3ccccc3CS2)nc1 | -2.61%
11 | CN(c1ccc(OCC(=O)NC2=NCCS2)cc1)S(=O)(=O)c1ccc(F)cc1 | -4.51%
12 | Cc1cc(C)cc(C(=O)NC2C(=O)N3C(C(=O)O)=C(CSc4nnc(C)s4)CSC23)c1 (stereo unspecified) | -12%
13 | Cc1ccc(S(=O)(=O)N(C)C)cc1NC(=O)/C=C/c1cccs1 | -6.43%
14 | Cc1nc(SCc2ccc(F)cc2)c([N+](=O)[O-])[nH]1 | -2.86%
15 | Clc1ccc(CSc2nnc3c(n2)[nH]c2ccccc23)cc1 | -0.71%
16 | O=C(c1cccc([N+](=O)[O-])c1)N1CCN(C(=O)c2ccco2)CC1 | -2.02%
17 | CCCCNC(=O)CSc1nc2ccc(NC(=O)CSc3nnc(N)s3)cc2s1 | -6.44%
18 | CC(=O)C1=C(O)C(=O)N(c2cccnc2)C1c1ccc([N+](=O)[O-])cc1 (stereo unspecified) | 2.53%
19 | CC1CC(=O)Nc2ccccc2N1S(=O)(=O)c1cccs1 (stereo unspecified) | -3.5%
20 | CCSc1nc(C)nc2c1oc1ccccc12 | 4.11%
21 | O=C(Nc1n[nH]c(C(F)(F)F)n1)c1cccs1 | 5%
22 | O=C(Cn1cc(C(=O)c2cccs2)c2ccccc21)NCc1cccs1 | -2.66%
23 | O=C(Cc1ccccc1)N1N=C(c2ccncc2)CC1(O)C(F)(F)F (stereo unspecified) | 2.25%
24 | O=S(=O)(c1cccc(C(F)(F)F)c1)N1CCN(c2cnccn2)CC1 | 2.6%

Row | SMILES | inhibition
25 | C=CCC(Nc1ccccc1)c1cccc(OC)c1OC (stereo unspecified) | -13%
26 | CCCC(O)(CCC)C(=O)NN(C(=O)CCl)c1cccc(C)c1 | -0.4%
27 | Cc1ccccc1Cn1nc(C)c(NC(=O)C(F)(F)F)c1C | -1.16%
28 | Cn1sc(NC(=O)c2ccccc2)nc1=O | 3.97%
29 | COC(=O)c1onc(-c2c(OC)cc(OC)cc2OC)c1C(=O)OC | 1.99%
30 | CCCN(CCC)c1c([N+](=O)[O-])c(=O)oc2ccccc12 | 0.93%
31 | O=C(CSc1nc2c(cnn2-c2ccc(F)cc2)c(=O)[nH]1)N1CCCCCC1 | 40.9% (active)
32 | Cc1cccc(NC(=S)Nc2ccc(Br)cc2)c1 | 3.41%
33 | Cc1c(-c2ccccc2)n[nH]c1C(=O)N=Nc1c(O)[nH]c2ccccc12 | -11.5%
34 | CN(C(=O)CSc1nnc(Nc2ccccc2)s1)C1CCS(=O)(=O)C1 (stereo unspecified) | -0.79%
35 | Cc1cc(C)n2nc(C(=O)N(C)C(c3ccccc3)c3ccccc3)nc2n1 | -10.8%
36 | CCOC(=O)c1c(NC(=O)C(C)Sc2c[nH]c3ccccc23)sc2c1CCC2 (stereo unspecified) | 1.33%
37 | CC(=O)N/C(=C\c1ccc(F)cc1)C(=O)NC(Cc1ccccc1)C(=O)O (stereo unspecified) | -5.05%
38 | Cc1nc(Cl)c2oc3ccccc3c2n1 | 104% (active)
39 | Cc1ccc(N(C(=O)Cc2cccs2)C(C(=O)NCC2CCCO2)c2ccncc2)cc1 (stereo unspecified) | 0.6%
40 | CC(C)(C)NC(=O)c1cccc(NC(=O)Cc2ccc(Br)cc2)c1 | -6.49%
41 | COc1ccc(CC(=O)n2nc(-c3cccnc3)nc2N)cc1 | 89.7% (active)
42 | O=C(NCC1CCCO1)c1cc(-c2ccccc2)nc2ccccc12 (stereo unspecified) | 3.52%
43 | CCOC(=O)N/N=C1\CC(C)S(=O)(=O)c2ccc(Cl)cc21 (stereo unspecified) | 28.2%
44 | CC1CN(CCOc2ccccc2[N+](=O)[O-])CC(C)O1 (stereo unspecified) | 1.06%
45 | CCOC(=O)CSc1ccccn1 | -0.12%
46 | CCOC(=O)C1(CCOC)CCN(Cc2ccc(C(=O)OC)cc2)CC1 | -3.33%
47 | Cc1cc(C)n2nc(C(=O)N3CCN(Cc4ccc5c(c4)OCO5)CC3)nc2n1 | -9.34%
48 | CCCC(=O)n1nc(-c2ccccc2)nc1N | 27.1%

Row | SMILES | inhibition
49 | Cc1noc(C)c1S(=O)(=O)N1CCCC(C(=O)Nc2nccs2)C1 (stereo unspecified) | -1.5%
50 | CSc1nc(-c2ccco2)nn1C(=O)CCc1ccccc1 | 99.4% (active)
51 | O=C1N(c2ccccc2)C(=Nc2ccccc2)SC12CC2 | -5.96%
52 | CC1(C)CC(=O)c2cnc3nc4ccccc4n3c2C1 | -14.5%
53 | Nc1nc(NCCCN2CCOCC2)nc(Nc2ccccc2)c1[N+](=O)[O-] | -6.41%
54 | CCCN1C(=O)C(Cc2nc3ccccc3c(=O)n2-c2ccccc2)c2cc(C)ccc21 (stereo unspecified) | -0.44%
55 | Cc1cc(CO)nn1-c1ccc([N+](=O)[O-])cc1 | -4.29%
56 | Cn1cc(CN2CCCCC2c2ccccn2)c(-c2ccc3c(c2)OCCO3)n1 (stereo unspecified) | -14.8%
57 | Cc1[nH]c2ccccc2c1-c1ccc(Cl)nn1 | 1.85%
58 | Cc1ccccc1CC1(CO)CCCN(C(=O)c2cc(-c3ccccc3)no2)C1 (stereo unspecified) | -8.1%
59 | COc1ccccc1-c1noc(CSc2nc(C)cc(=O)[nH]2)n1 | -11.8%
60 | COc1ccc(Cl)cc1CSc1ncn[nH]1 | -8.18%
61 | COC(=O)c1nc(NC(=O)c2ccccc2)n[nH]1 | 98.4% (active)
62 | Cc1nc(N2CCCC2C(=O)O)c2oc3ccccc3c2n1 (stereo unspecified) | 2.84%
63 | Cc1ccc(C)c(NC(=S)NCC(c2cccnc2)N2CCOCC2)c1 (stereo unspecified) | -3.59%
64 | Cc1nc(SCC(=O)N2CC(=O)Nc3ccccc32)c2c(C)c(C)sc2n1 | -0.55%
65 | Cc1ccc(NC(=S)NCCN2CCOCC2)cc1 | -1.01%
66 | O=C(CSc1nnnn1-c1ccc(O)cc1)c1ccc(F)cc1 | -1.4%
67 | O=C(CSc1nc2ccccc2s1)Nc1ccc(C(=O)O)cc1 | -1.16%
68 | Cc1ccc2cc(C)c(N3CCC(C)CC3)nc2c1 | -2.54%
69 | COC(=O)c1ccc(-c2noc(CN(Cc3ccccn3)CC3CCCO3)n2)cc1 (stereo unspecified) | 21.1%
70 | O=C(Nc1cc2c3c(c1)C1CCCC1CN3CC1CCCC21)c1ccc([N+](=O)[O-])cc1 (stereo unspecified) | 101% (active)
71 | O=C(Nc1ccccc1F)c1ccc(Cn2cc(Br)cn2)cc1 | 0.95%
72 | CN(C)C(CNC(=O)c1cccc(C#N)c1)c1ccco1 (stereo unspecified) | -12.4%

Row | SMILES | inhibition
73 | O=C(Nc1nnc(COc2ccccc2)s1)Nc1ccccc1F | 1.51%
74 | CCc1ccc(CNC(=O)CCc2nc(-c3cccs3)no2)cc1 | 6.55%
75 | O=C(NC(=S)Nc1cc(C(F)(F)F)ccc1N1CCOCC1)c1ccc(-c2cccc(Cl)c2)o1 | -10.3%
76 | Cc1nnc(SCC(=O)N2CCOCC2)[nH]c1=O | -2.64%
77 | CCC(=O)NCc1cc(-c2nn(C)c(=O)c3ccccc23)ccc1OC | 2.19%
78 | CC1COc2ccccc2N1S(=O)(=O)c1ccccc1 (stereo unspecified) | 4.45%
79 | CC(=O)NCCC(=O)Nc1nc(C)c(Cc2ccc3c(c2)OCO3)s1 | -4.26%
80 | COc1ccc(CNC(=O)CN(Cc2ccc(Cl)cc2)S(C)(=O)=O)cc1 | -2.34%
81 | COCC(=O)Nc1cc(C(=O)OC)cc(C(=O)OC)c1 | 0.93%
82 | Cc1ccc(CN2CCN(Cc3cn(C)nc3-c3ccccc3)CC2CCO)o1 (stereo unspecified) | 0.78%
83 | COc1ccc(-n2c(O)c(C=NCC(c3ccco3)N3CCCC3)c3ccccc3c2=O)cc1OC (stereo unspecified) | 1.85%
84 | O=C(Cn1c2[n+](c3ccc(C(F)(F)F)cc31)CCCCC2)Nc1c(F)cccc1F | -11.3%
85 | CCOC(=O)C1CCN(c2ccc(C(=O)O)cc2[N+](=O)[O-])CC1 | -6.48%
86 | S=C(Nc1ccc(Br)cc1Cl)N1CCC2(CC1)OCCO2 | -1.42%
87 | O=C1/C(=C\c2cccnc2)CN(Cc2ccccc2)C/C1=C\c1cccnc1 | 10.5%
88 | CCOc1nc(NCCN2CCOCC2)nc(Nc2ccc(C)cc2)n1 | 63.7% (active)
89 | CN(C(=O)c1c(Cl)cnn1C)C12CC3CC(CC(C3)C1)C2 | -15.4%
90 | COC(=O)c1cc2c(N)c(C(=O)c3ccc(Cl)cc3)sc2nc1C(OC)OC | 3.67%
91 | CCC(C)[C@@H](C(=O)N1CCNCC1)n1cc(CCCCN)nn1 (stereo partly specified) | -2.39%
92 | COCCNC(=O)Cn1cc(C(=O)c2cccs2)c2ccccc21 | 0.65%
93 | CCOC(=O)C1CCN(c2c(Nc3cc(C)cc(C)c3)c(=O)c2=O)CC1 | -1.29%
94 | CCC(C(=O)Nc1ccc(C(C)C)cc1)c1ccccc1 (stereo unspecified) | -7.56%
95 | O=C(Cn1cnc([N+](=O)[O-])n1)NCCc1ccccc1 | -6.67%
96 | O=C(O)C(F)(F)C(NCc1ccccc1)c1ccccc1 (stereo unspecified) | 5.86%
